Drawing on the array DNA melting data of Ke et al. (doi:10.1101/2024.01.08.574731), this text covers folding enthalpy and Tm for 55 sequences.

Data set [1] can be described thus: folding enthalpy; higher = less favourable; fluorescence melt of hairpins on a sequencing array, two-state fit. Conditions: sodium 0.088 M. An outline of the steps: (§1)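 To match UV melts, fitted temperatures were raised by 9.35 °C. These fits were bootstrapped two-state models that gave melting temperature and folding enthalpy, combined by inverse variance over four replicates. The input was normalised Cy3 fluorescence of library hairpins with annealed Cy3 and quencher oligos on a sequenced MiSeq flow cell, imaged in 50 mM Na-HEPES pH 8.0, 25 mM NaCl in 2.5 °C steps up to 60 °C.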

Data set [2] is described as follows: melting temperature; fluorescence melt of hairpins on a sequencing array, two-state fit, raised by 9.35 °C to match UV melts. As to conditions: sodium 0.088 M. An outline of the steps:
as §1

Consider GGGACTCCGAAAGGACCC (((..(((....)))))), for which the folding enthalpy in data set [1] is -16 kcal/mol. Moreover, in data set [2], the Tm was determined as 41.5 °C.
On to GGGACTGAAAAGTCCC ((((((....)))))), for which the folding enthalpy in data set [1] was -33.7 kcal/mol. Also, the Tm in data set [2] was 68.3 °C.
Turning to GGGACTGGAAACAGTCCC (((((((....))))))), in data set [1], the folding enthalpy is -37.8 kcal/mol. Further, the Tm in data set [2] worked out at 69 °C.
Taken in the same sequence, the figures for GGGACTGGAAACGGTCCC (((((.(....).))))) were -44.6 kcal/mol and 57.6 °C.
Take GGGACTGGAAACGGTCTC (.(((.(....).))).): the folding enthalpy in data set [1] was -23.1 kcal/mol. For the same sequence, the Tm in data set [2] worked out at 37.4 °C.
For GGGAGACGAAAGTCCCCC (((.(((....))).))) the same measures were -28.8 kcal/mol and 58.8 °C.
Taken in the same sequence, the figures for GGGAGAGGAAACTCTTCC ((.((((....)))).)) were -30.7 kcal/mol and 45.5 °C.
As to GGGAGCACGAAAGTGCCC (((..(((....)))))), in data set [1], the folding enthalpy is -10.6 kcal/mol. In data set [2], the Tm came to 59.1 °C.
Regarding GGGAGCGAAAGCTAGCCC ((((((....)))..))), in data set [1], the folding enthalpy was -14.2 kcal/mol. Besides, in data set [2], the Tm is 42.7 °C.
As for GGGAGCGAAAGCTCGCCC ((((((....)))..))), in data set [1], the folding enthalpy was -11.6 kcal/mol. Moreover, the Tm in data set [2] was 52.7 °C.
Taken in the same sequence, the figures for GGGAGCGAAAGCTGTCCC ((((((....)))..))) were -17.2 kcal/mol and 45.6 °C.
Turning to GGGAGCGAAAGCTTGCCC ((((((....)))..))), the folding enthalpy in data set [1] was -12.2 kcal/mol. Besides, in data set [2], the Tm is 39.4 °C.
For GGGAGGAAACTCCC (((((....))))), the folding enthalpy in data set [1] was -33.5 kcal/mol. Further, the Tm in data set [2] came out at 56 °C.
Take GGGAGGCCGAAAGGCCCC (((..(((....)))))): in data set [1], the folding enthalpy was -9.7 kcal/mol. Also, the Tm in data set [2] is 56.6 °C.
Taken in the same sequence, the figures for GGGAGTACGAAAGTACCC (((..(((....)))))) were -13.1 kcal/mol and 51.3 °C.
On to GGGAGTCGAAAGACCCCC (((.(((....))).))), for which the folding enthalpy in data set [1] is -37.3 kcal/mol. Also, the Tm in data set [2] was determined as 59.3 °C.
For GGGAGTGGAAACGCTCCC (((((.(....).))))) the same measures were -38.9 kcal/mol and 58 °C.
As to GGGAGTGGAAACGTTCCC ((((..(....)..)))), the folding enthalpy in data set [1] was -16.5 kcal/mol. Besides, the Tm in data set [2] is 36.2 °C.
For GGGAGTTCGAAAGAACCC (((..(((....)))))) the same measures were -18.2 kcal/mol and 47.9 °C.
Taken in the same sequence, the figures for GGGATACGAAAGTACCC (((.(((....)))))) were -27.4 kcal/mol and 51.2 °C.
For GGGATAGGAAACTATCCC (((((((....))))))) the same measures were -42.8 kcal/mol and 59.2 °C.
As for GGGATAGGAAACTGTCCC ((((.((....)).)))), in data set [1], the folding enthalpy was -35.9 kcal/mol. The Tm in data set [2] was found to be 49.4 °C.
Turning to GGGATCACGAAAGTGCCC (((..(((....)))))), the folding enthalpy in data set [1] was -15.3 kcal/mol. In data set [2], the Tm amounted to 39.3 °C.
Taken in the same sequence, the figures for GGGATCGAAAGATAACCC ((((((....)))..))) were -19.4 kcal/mol and 34.9 °C.
Taken in the same sequence, the figures for GGGATCGAAAGATCACCC ((((((....)))..))) were -13.4 kcal/mol and 51.1 °C.
Taken in the same sequence, the figures for GGGATCGAAAGATGCCC ((((((....))).))) were -46.8 kcal/mol and 50.3 °C.
With GGGATCGAAAGATGGCCC ((((((....)))..))), the folding enthalpy in data set [1] was -13.8 kcal/mol. Besides, the Tm in data set [2] came out at 33.5 °C.
GGGATCGCGAAAGCGCCC (((..(((....)))))): the folding enthalpy in data set [1] is -13.8 kcal/mol. The Tm in data set [2] was 40.6 °C.
Taken in the same sequence, the figures for GGGATCGGAAACGGTCCC ((((.((....)).)))) were -47.5 kcal/mol and 57.8 °C.
Taken in the same sequence, the figures for GGGATGGCGAAAGCCCCC (((..(((....)))))) were -15.7 kcal/mol and 47.3 °C.
Taken in the same sequence, the figures for GGGATGGGAAACCATCTC (.(((((....))))).) were -24.5 kcal/mol and 49.9 °C.
For GGGATGGGAAACCGTCCC ((((.((....)).)))), the folding enthalpy in data set [1] was -50.5 kcal/mol. For the same sequence, the Tm in data set [2] was 56.5 °C.
For GGGATTCCGAAAGGACCC (((..(((....)))))) the same measures were -16 kcal/mol and 40.3 °C.
On to GGGATTCGAAAGAAGCCC (((.(((....))).))), for which, in data set [1], the folding enthalpy is -34.7 kcal/mol. Moreover, the Tm in data set [2] was determined as 63.5 °C.
For GGGATTGGAAACAACCCC (((.(((....))).))), in data set [1], the folding enthalpy was -28 kcal/mol. Moreover, in data set [2], the Tm stood at 42.4 °C.
Consider GGGATTGGAAACAGTCCC ((((.((....)).)))), for which, in data set [1], the folding enthalpy is -31.5 kcal/mol. In data set [2], the Tm amounted to 48.8 °C.
Consider GGGCAAGGAAACTTACCC (((.(((....))).))), for which, in data set [1], the folding enthalpy was -29.2 kcal/mol. Besides, the Tm in data set [2] was 38.9 °C.
GGGCACACGAAAGTGCCC (((..(((....)))))): the folding enthalpy in data set [1] was -30.4 kcal/mol. In addition, the Tm in data set [2] worked out at 67.3 °C.
For GGGCACGAAAGTGACCC ((((((....))).))) the same measures were -13.2 kcal/mol and 66.8 °C.
Taken in the same sequence, the figures for GGGCACGAAAGTGACCCC ((((((....)))..))) were -10.3 kcal/mol and 68.5 °C.
Taken in the same sequence, the figures for GGGCACGAAAGTGAGCCC ((((((....)))..))) were -32.9 kcal/mol and 56.7 °C.
Regarding GGGCACGAAAGTGCTCCC ((((((....)))..))), in data set [1], the folding enthalpy was -9.92 kcal/mol. Moreover, in data set [2], the Tm turned out to be 53.1 °C.
For GGGCACGAAAGTGTCCC ((((((....))).))), the folding enthalpy in data set [1] is -16.5 kcal/mol. Moreover, the Tm in data set [2] worked out at 65.1 °C.
For the sequence GGGCACGAAAGTGTCCCC ((((((....)))..))), in data set [1], the folding enthalpy is -12 kcal/mol. Also, in data set [2], the Tm came to 65.1 °C.
For GGGCAGGCGAAAGCCCCC (((..(((....)))))) the same measures were -14.5 kcal/mol and 46 °C.
For GGGCAGGGAAACCCACCC (((..((....))..))) the same measures were -24.5 kcal/mol and 34.8 °C.
On to GGGCAGGGAAACTTGCCC (((((.(....).))))), for which the folding enthalpy in data set [1] was -47.7 kcal/mol. Moreover, in data set [2], the Tm turned out to be 55.9 °C.
Consider GGGCAGTCGAAAGACCCC (((..(((....)))))), for which, in data set [1], the folding enthalpy is -21.6 kcal/mol. Further, in data set [2], the Tm was 41.7 °C.
For GGGCATCGAAAGATTCCC (((.(((....))).))), the folding enthalpy in data set [1] is -27.7 kcal/mol. In data set [2], the Tm was found to be 47.5 °C.
Taken in the same sequence, the figures for GGGCATTCGAAAGAACCC (((..(((....)))))) were -14.2 kcal/mol and 29.5 °C.
As for GGGCCAACGAAAGTTCCC (((..(((....)))))), the folding enthalpy in data set [1] was -14.4 kcal/mol. Besides, the Tm in data set [2] was determined as 30.4 °C.
For GGGCCACGAAAGTGACCC (((.(((....))).))) the same measures were -40.5 kcal/mol and 64.4 °C.
GGGCCAGGAAACCAGCCC ((((..(....)..)))): the folding enthalpy in data set [1] is -26.8 kcal/mol. In data set [2], the Tm came out at 43.9 °C.
Taken in the same sequence, the figures for GGGCCAGGAAACTGGTCC ((.((((....)))).)) were -35 kcal/mol and 61.9 °C.
Taken in the same sequence, the figures for GGGCCCCGAAAGGGTCCC (((.(((....))).))) were -27.4 kcal/mol and 65.2 °C.
